According to ChEMBL document CHEMBL4513216, “Probing the Open Global Health Chemical Diversity Library for Multistage-Active Starting Points for Next-Generation Antimalarials” (ACS Infect Dis, 2020):

Experiment: Toxicity liver stage against HepG2, at 10uM
Type: cell-based
Design: test concentration 10 uM, cell line HepG2-A16-CD81EGFP
Conditions: human, HepG2-A16-CD81EGFP cells; read-out: INHIBITION
In short: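 Uninfected HepG2-A16-CD81EGFP cells, 3 × 10^3 per well, 1536-well, plated on prespotted compound at 10 μM final, parasite-free screening media added to match infected plates; puromycin 10 μM positive, DMSO 0.5% negative; run in parallel with 48 h PbLuc assay at 37 °C, 5% CO2; viability by CellTiter-Glo luminescence, normalized to controls.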

Compound | cytotoxicity at 10 µM
Cc1cc(=O)[nH]c(=O)n1Cc1ccccc1 | -42.6%
Cc1ccc(-c2nnc([C@H]3CCN(C4CCC4)C3)o2)cc1 | 8.81%
Cn1cncc1-c1nnc([C@H]2CCN(C3CCOCC3)C2)o1 | -3.46%
CCN(CC)CCNc1c(-c2ccccc2)c(=O)c1=O | -0.686%
CNC(=O)c1cn(C(C)(C)C)c2ncccc12 | -7.85%
CC1(C)CN(CC(O)C(C)(C)C)C(=O)CN(C(=O)c2ccccc2)C1 (configuration not stated) | -6.87%
CN(C)CCNC(=O)Cn1cnc2cc(NC(=O)C3CC3)ccc21 | -14.3%
COC(CNC(=O)c1cc(C)on1)c1ccccc1C (configuration not stated) | -17.8%
COCc1ncn2c1CN(C(=O)c1ccco1)CC2 | 9.32%
Cn1ncc2c1C(COCC1CC1)CN(Cc1ccsc1)C2 (configuration not stated) | -1.11%
CC(=O)N1CC(=O)N(c2cnn(C)c2)CC12CCN(Cc1nccs1)C2 (configuration not stated) | 6.03%
CCn1cc(S(=O)(=O)N2CCC(C)CC2)c(C)n1 | 8.44%
NC(=O)c1ccn(COc2ccccc2Cl)n1 | 2.96%
O=C(c1ccc(COc2ccccc2Cl)o1)N1N=CCC1(O)C(F)(F)F (configuration not stated) | 14.5%
Cc1nc(C)c(CC(=O)N2CCC(c3ccn4nccc4n3)CC2)s1 | -0.743%
O=C(NC[C@]1(O)CCN(Cc2ccccc2F)C[C@H]1O)c1c[nH]cn1 | 4.41%
Cc1nccn1[C@@H]1CC[C@@H](NC(=O)CCCn2cccn2)[C@H]1O | -6.28%
CN(C)C(=O)c1cncnc1-c1ccc(CNC(=O)C2CCCO2)cc1 (configuration not stated) | 5.55%
CCC1CCCCN1C(=O)Cn1nc(-c2ccc(C)o2)cc(N)c1=O (configuration not stated) | 3.27%
Cc1nnc(N2CCOC(C)(C(=O)NC3CCCC3)C2)c2ccccc12 (configuration not stated) | 7.92%
NCCCC(=O)NCC1(O)CCCN(c2ccnc3cccnc23)C1 (configuration not stated) | 3.71%
CCc1nccn1-c1cncc(C2CCCN2CC(=O)N2CCCC2)n1 (configuration not stated) | 0.193%
CC(CN1CCCC1=O)NC(=O)Nc1cccnc1-n1cccn1 (configuration not stated) | -170%

Compound | cytotoxicity at 10 µM
O=C(NCCSC1CCCC1)c1cnccn1 | -0.95%
CC1COCCN1C(=O)c1ccc(=O)n(CCOc2ccccc2)n1 (configuration not stated) | -13.5%
CN1CCC(Nc2cc(Cl)ccc2OCC(F)(F)F)C1=O (configuration not stated) | -2.71%
COc1ncccc1N(C)C(=O)Cn1cc(-c2ccccc2)nn1 | -1.11%
CSc1ccc(NCC(=O)NC(=O)NCC(F)(F)F)cc1F | -7.91%
CCC(NS(=O)(=O)N1CCOCC1)c1ccccc1OC (configuration not stated) | -45.1%
CC(C)COC(=O)N1CCCN(C(C)c2nnc(CC(C)C)o2)CC1 (configuration not stated) | 8.69%
CN(C)c1cc(CNC(=O)CC2CCCCC2)ccn1 | 9.24%
Cc1ccccc1CCCN1C(=O)CC2(CCSC2)C1=O (configuration not stated) | -3.45%
Cc1ccc(CNCc2nccn2C)c(OCC2CC2)c1 | -4.52%
CCC1CCC(CNC(=O)c2c[nH]c(=O)c(Cl)c2)CC1 (configuration not stated) | -8.46%
CC(c1ncc(C(C)(C)C)o1)N1CCN(Cc2ccco2)CC1 (configuration not stated) | 5.3%
COc1ccc(OCC(=O)NS(=O)(=O)c2cc(C)ccc2C)cc1 | 7.19%
COc1cccc(CN(C)Cc2ccccc2C#N)c1OC | -5.92%
CS(=O)(=O)NCCC1CCCCN1C(=O)NCc1ccccn1 (configuration not stated) | -0.871%
CC(C)Oc1cccc(C(O)CNC(=O)Nc2cccs2)c1 (configuration not stated) | 2.19%
OC1CCN(c2ccccc2NCc2nc(-c3ccoc3)no2)CC1 | 14.5%
COc1ccc2c(c1)C(=O)N(C)C1(CCN(CC3CC3)CC1)N2 | 6.4%
FC(F)(F)c1cccnc1N1CCC(OC2CCOCC2)CC1 | -8.44%
CS(=O)(=O)CCNCc1ccc(OCc2ccccn2)cc1 | -128%
NC(=O)CN(Cc1ccc(Br)cc1)C(=O)c1cnccn1 | 8.48%
COc1cc(C)c(CNC(C)c2csc(C)n2)cc1OC (configuration not stated) | 5.06%
COCCCS(=O)(=O)N(Cc1cccc(C)c1)Cc1ccccn1 | 2.47%

Compound | cytotoxicity at 10 µM
CC1CN(C)c2ccccc2CN1C(=O)NCc1ccon1 (configuration not stated) | 7.36%
COc1ccc(C(C)Nc2ncc(C(N)=O)cc2Cl)c(OC)c1 (configuration not stated) | 19.1%
CCn1nc(-c2ccccc2F)ccc1=O | 12.9%
CCN(C(=O)c1nc2c(s1)CCCN2S(C)(=O)=O)C(C)C | 3.99%
CC(C)N(C)Cc1ncn2c1CN(C(=O)C1CCCO1)CCC2 (configuration not stated) | -103%
COCCN1C(=O)[C@]2(CC[C@@H]3CN(S(=O)(=O)CC(C)C)C[C@@H]32)N=C1C | -69.3%
Cc1ncncc1-c1ccnc(N(C)C)n1 | -8.3%
CC(C)Nc1nc2c(s1)C(=O)CN(CC1CC1)C2 | -10.1%
Cc1nnc(SCCNc2cc(C3CC3)ncn2)s1 | -6.67%
C[C@@H]1CN(c2ccc(Cl)cn2)C[C@]1(C)O | 4.38%
COc1ccc2c(c1)OCC(CNC(=O)c1ccc3[nH]nnc3c1)C2 (configuration not stated) | -7.72%
CCCn1c(C)c(CC(=O)N(C)CC(=O)OC)c2c1CC(C)(C)CC2=O | -0.839%
CN(C)C(C(=O)NCC1(O)CCCCC1)c1cccc(F)c1 (configuration not stated) | -2.07%
Cc1cnc(CNCc2cn(CCN3CCSCC3)nc2C)cn1 | -0.629%
c1ccc(-c2n[nH]c(CCNc3nnc(C4CCC4)o3)n2)cc1 | 0.677%
COc1cccc(N2CCN(CC[C@H](O)c3ccccc3)CC2=O)c1 | 3.61%
CC(C)n1ccnc1C1CCN(C(=O)N2CCCC2)CC1 | 0.386%
O=C(O)C1(n2ccc(-c3ccco3)n2)CCN(Cc2ccccn2)CC1 | -137%
CCn1cnc(NC(=O)NCC2CCS(=O)(=O)CC2)n1 | 5.08%
Cc1cccc(-n2cc(CN3CCN(C)[C@@H]4CS(=O)(=O)C[C@@H]43)cn2)c1 | 2.25%
Cc1cc(CN2CCCC2)cc(Oc2ccc3c(c2)CC(CN)O3)c1 (configuration not stated) | 0.298%
CC(C)Cc1cc(C(=O)NCC2CCN(c3ccccc3F)C2)on1 (configuration not stated) | 0.075%
CN1C(=O)C(c2ccccc2)CC12CCN(CCN1CCCC1=O)CC2 (configuration not stated) | -14.6%

Compound | cytotoxicity at 10 µM
O=C1N(Cc2ccc(F)c(F)c2)CCCC1(O)CNCc1ccccn1 (configuration not stated) | -2.63%
Cc1cc(NC(=O)CN2CCCC2Cn2nc(C)nc2C)on1 (configuration not stated) | -3.31%
CCc1nc(C(=O)N2CCN(CC)CC2)nn1-c1ccccc1Cl | 2.79%
Cc1nc(C(=O)N2CCCCC2)nn1-c1ccccc1Cl | -6.46%
COc1ccnc(N2CCN(C(=O)N3CCOCC3)CC2)n1 | -1.64%
Cc1noc(C)c1C(=O)N1CCCN(Cc2nccn2C(C)C)CC1 | -3.92%
Cc1ccsc1C(=O)NCc1ccnc(N2CCN(C)CC2)c1 | -8.6%
CC(C(=O)N1CCN(Cc2ccc3c(c2)OCO3)CC1)n1ccnc1 (configuration not stated) | -9.57%
Cc1cccc(C(=O)N2CCCC(c3noc(C)n3)C2)n1 (configuration not stated) | -19.9%
CCc1c(C(=O)NCC2CCS(=O)(=O)C2)cnn1-c1ccccc1 (configuration not stated) | -8.22%
CC(C)c1nnc2n1CCN(CCS(=O)(=O)c1ccccc1)C2 | -8.22%
CC(C)c1nnc2n1CCN(C(=O)c1ccc(N(C)C)nn1)C2 | -9.86%
c1ccc(Cn2ccnc2CNCC2CCCN2c2cccnn2)cc1 (configuration not stated) | -9.86%
Cc1ccccc1CNC(=O)N1CCC(n2cncn2)CC1 | 2.54%
Cc1nc(C)n(CC2CCCN(CCOc3ccc(F)cc3)C2)n1 (configuration not stated) | -3.33%
c1csc(-c2nc(CN3CCOC(Cn4cccn4)C3)cs2)c1 (configuration not stated) | -8.25%
Cc1cc(C)n(CC2CCCN2CC(=O)N(C)Cc2ccco2)n1 (configuration not stated) | -12.2%
CCOc1cc(F)ccc1NC(=O)N(C)Cc1cnn(C)c1 | -17%
CCCc1ccc(S(=O)(=O)NC(=O)CCC2CCCO2)cc1 (configuration not stated) | -25.7%
COc1ccc(CC(=O)Nc2cccnc2N2CCCC2)cc1OC | -22.6%
Cc1cnn(CC2CN(Cc3nc(C)no3)CCO2)c1 (configuration not stated) | -18.5%
COCCOc1ccc(NC(=O)N2CCCC2c2ccsc2)cn1 (configuration not stated) | -8.33%
COC(=O)C(NC(=O)C(C)C)c1cc(F)ccc1F (configuration not stated) | -4.53%

Compound | cytotoxicity at 10 µM
CS(=O)(=O)Cc1cccc(C(=O)N2CCCC(n3cccn3)C2)c1 (configuration not stated) | 5.05%
CC(=O)NC1CCCN(C(=O)NCc2cccnc2-n2cccn2)C1 (configuration not stated) | 5.56%
O=C(c1ccccc1N1CCOCC1)N1CCCC(n2cccn2)C1 (configuration not stated) | -7.32%
O=C(CN1CCc2c(ncn2C2CC2)C1)NC1CC1 | 1.01%
COc1c(CNCC(O)c2cccc(F)c2)c(C(C)C)nn1C (configuration not stated) | 2.31%
CN(Cc1nnc(-c2ccco2)o1)CC1CCCN1c1cccnn1 (configuration not stated) | 5.68%
CCn1ncc(CN2CCCC(n3c(=O)oc4ccccc43)C2)c1C (configuration not stated) | 1.83%
Cc1cc(C)nc(N2CC=C[C@@H]2C(=O)NCc2ccc3c(c2)OCO3)n1 | -8.49%
CN(C)C[C@H]1OC[C@@H]2CCN(C(=O)c3cccn3C)C[C@@H]21 | -2.29%
Cc1ccsc1C(=O)N1CCC2(CC1)C(=O)N(C)CCN2CC1CC1 | -110%
c1coc(CN2CCCn3c(nnc3Cn3cccn3)C2)c1 | -0.945%
CCS(=O)(=O)NC[C@]12COC[C@H]1CN(Cc1ccccn1)C2 | -72.5%
COCC1c2nnn(CC3CC3)c2CCN1Cc1ccncc1 (configuration not stated) | 3.37%
Cc1occc1C(=O)N1CCc2c(CNc3ncccn3)cncc2C1 | -83.1%
Cc1cc(C(=O)N2C[C@@H]3CC[C@H]2CN(Cc2ccccn2)C3)nc(N)n1 | -0.0925%
NC1CC(C(F)(F)F)=NC=C1c1ccccc1 (configuration not stated) | -9.16%
COc1ccc(CN2C[C@H]3CC[C@@H](C2)N(S(=O)(=O)C2CC2)C3)cc1 | -1.12%
O=C(c1ccccn1)N1C[C@H]2CC[C@@H](C1)N(C(=O)Cc1cccs1)C2 | -1.13%
Cc1cc(C(=O)N2C[C@@H]3CC[C@H]2CN(Cc2ccccn2)C3)nc(C)n1 | 2.36%
O=C1CCCC2=Nc3nonc3NC(c3cccc(F)c3F)C12 (configuration not stated) | 0.285%
